Values joined by “and” are separate entries in the source; they are usually repeats but may differ in a detail not shown here. Equal values may be shown once.
Tests used:
Mus musculus [1] = test: Effective dose against maximal electroshock seizure in mice after intraperitoneal administration; type: functional
Method in brief: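 Mice, ip; compounds suspended in 0.5% (w/v) methylcellulose in water, 0.01 mL/g body weight. Butacaine-containing saline electrolyte was dropped on the eyes, then corneal electrodes delivered 60-cycle AC, 50 mA, 0.2 s. The endpoint was abolition of hindlimb tonic extension.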

[2] = (§1) Neurotoxic toxicity was evaluated by rotarod test after intraperitoneal administration; type: organism-based; conditions: mouse, in vivo, ip
Method in brief: (§2)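 Mice, ip, in 0.5% methylcellulose suspension. Impairment was defined as failure to stay balanced for 1 min on a 1 in. knurled rod turning at 6 rpm, in each of three successive trials.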

[3] = Neurotoxic toxicity in mice was evaluated by rotarod test after intraperitoneal administration; type: organism-based; conditions: mouse, in vivo, ip; method in brief: as §2
[4] = Protective index between TD50/MES ED50 when administered intraperitoneally to mouse; type: ADME, organism-based; conditions: in vivo, ip, read-out: PI
Rattus norvegicus = test: Effective dose against maximal electroshock seizure in rat after oral administration; type: functional
Method in brief: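 Male Sprague Dawley rats dosed orally with a suspension in 0.5% (w/v) methylcellulose in water. After anaesthetic electrolyte eye drops, corneal 60-cycle AC was applied at 150 mA for 0.2 s. Protection meant abolition of hindlimb tonic extensor.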

[5] = Neurotoxic toxicity against Rat was evaluated by rotarod test afte oral administration; type: organism-based; conditions: in vivo
[6] = Protective index between TD50/MES ED50 when administered orally to rat; type: ADME, organism-based; conditions: in vivo, po, read-out: PI
Method in brief: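 Rats, oral. PI = TD50 (ataxia, gait and placing-response assessment) / MES ED50 (150 mA, 0.2 s corneal shock), with both taken at the time of peak effect.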

[7] = Protective index between TD50/MES ED50 when administered intraperitoneally to mice; type: ADME, organism-based; conditions: mouse, in vivo, ip; read-out: PI
[8] = Neurotoxic toxicity was evaluated by rotarod test after intraperitoneal administration determined from horizontal screen test; type: organism-based; conditions: mouse, in vivo, ip
Mus musculus [9] = test: as §1; type: organism-based; conditions: in vivo, ip; method in brief: as §2
[10] = Neurotoxic toxicity against Rat was evaluated by rotarod test afte oral administration <250; type: organism-based; conditions: in vivo
[11] = Mus musculus, ip, read-out: ED50

CCNCC(NC(C)=O)C(=O)NCc1ccccc1 (centres undefined)
ED50 (Mus musculus [1]; [11]): > 100 mg/kg
TD50 [2]: 100 mg/kg

CC(=O)N[C@H](CO)C(=O)NCc1ccccc1
TD50 [3]: > 500 mg/kg
ED50 (Mus musculus [1]; [11]): 53 mg/kg
selectivity ratio [4]: > 9.4

CC(=O)NC(NO)C(=O)NCc1ccccc1 (centres undefined)
ED50 (Mus musculus [1]; [11]): 100 mg/kg

COC[C@@H](NC(C)=O)C(=O)NCc1cccc(F)c1
ED50 (Mus musculus [1]; [11]): 6.9 mg/kg
ED50 (Rattus norvegicus): 6.9 mg/kg
TD50 [5]: > 400 mg/kg
selectivity ratio [6]: > 58
selectivity ratio [7]: 6.7
TD50 [2]: 46 mg/kg

CC(=O)NC(CI)C(=O)NCc1ccccc1 (centres undefined)
TD50 [2]: 300 mg/kg

CON(C)C(NC(C)=O)C(=O)NCc1ccccc1 (centres undefined)
TD50 [8]: 51 mg/kg
ED50 (Mus musculus [1]; [11]): 6.7 mg/kg
selectivity ratio [7]: 7.6

CC(=O)NC(C)C(=O)NCc1ccccc1 (centres undefined)
ED50 (Rattus norvegicus): 48 mg/kg
selectivity ratio [6]: > 21
selectivity ratio [7]: 5.9

CNCC(NC(C)=O)C(=O)NCc1ccccc1 (centres undefined)
ED50 (Mus musculus [1]): <300 mg/kg and >100 mg/kg
TD50 (Mus musculus [9]): < 300 mg/kg and > 100 mg/kg

CC(=O)NC(CN)C(=O)NCc1ccccc1 (centres undefined)
ED50 (Mus musculus [1]; [11]): > 100 mg/kg
TD50 [2]: > 100 mg/kg

CCOCC(NC(C)=O)C(=O)NCc1ccccc1 (centres undefined)
selectivity ratio [4]: 4.6
ED50 (Rattus norvegicus): 19 mg/kg
selectivity ratio [6]: > 26
TD50 [2]: 78 mg/kg

CC(=O)NC(CBr)C(=O)NCc1ccccc1 (centres undefined)
TD50 (Mus musculus [9]): > 100 mg/kg and < 300 mg/kg

CC(=O)NC(CO)C(=O)NCc1ccccc1 (centres undefined)
TD50 [8]: < 300 mg/kg
ED50 (Mus musculus [1]): >100 mg/kg and <300 mg/kg

CC(=O)NC(CN1CCOCC1)C(=O)NCc1ccccc1 (centres undefined)
ED50 (Mus musculus [1]): <300 mg/kg and >100 mg/kg
TD50 [2]: > 300 mg/kg

CC(=O)NC(CCl)C(=O)NCc1ccccc1 (centres undefined)
ED50 (Mus musculus [1]; [11]): 100 mg/kg
TD50 (Mus musculus [9]): < 300 mg/kg and > 100 mg/kg

COC[C@H](NC(C)=O)C(=O)NCc1ccccc1
TD50 [3]: > 300 mg/kg
ED50 (Mus musculus [1]): >100 mg/kg and <300 mg/kg
ED50 (Rattus norvegicus): > 30 mg/kg
TD50 [5]: > 30 mg/kg

CONC(NC(C)=O)C(=O)NCc1ccccc1 (centres undefined)
ED50 (Mus musculus [1]; [11]): 6.2 mg/kg
selectivity ratio [7]: 7.4

CC(=O)NC(CN(C)C)C(=O)NCc1ccccc1 (centres undefined)
TD50 [2]: > 300 mg/kg

CSCC(NC(C)=O)C(=O)NCc1ccccc1 (centres undefined)
TD50 (Mus musculus [9]): < 300 mg/kg and > 100 mg/kg

COC[C@@H](NC(C)=O)C(=O)NCc1ccc(F)cc1
ED50 (Mus musculus [1]; [11]): 4.2 mg/kg
TD50 [10]: > 125 mg/kg
ED50 (Rattus norvegicus): 2.6 mg/kg
TD50 [5]: < 250 mg/kg
selectivity ratio [7]: 6.7

CC(=O)N[C@@H](C)C(=O)NCc1ccccc1
selectivity ratio [7]: 1.5

CC(=O)N[C@H](C)C(=O)NCc1ccccc1
ED50 (Mus musculus [1]; [11]): 55 mg/kg
ED50 (Rattus norvegicus): 28 mg/kg
selectivity ratio [6]: > 36
selectivity ratio [7]: 3.9

COC[C@@H](NC(C)=O)C(=O)NCc1ccccc1 [LACOSAMIDE]
TD50 [5]: > 500 mg/kg

O=C1NC(=O)C(c2ccccc2)(c2ccccc2)N1 [PHENYTOIN]
ED50 (Mus musculus [1]; [11]): 6.5 mg/kg
selectivity ratio [4]: 6.6
ED50 (Rattus norvegicus): 23 mg/kg
selectivity ratio [6]: > 22

CCCC(CCC)C(=O)O [VALPROIC ACID]
ED50 (Mus musculus [1]; [11]): 290 mg/kg
ED50 (Rattus norvegicus): 400 mg/kg

Source: ChEMBL document CHEMBL1129569, “Synthesis and anticonvulsant activities of N-Benzyl-2-acetamidopropionamide derivatives” (J Med Chem, 1996)
